Results as given in ChEMBL document CHEMBL4266022, “Azaphilone Derivatives from the Fungus Coniella fragariae Inhibit NF-κB Activation and Reduce Tumor Cell Migration” (J Nat Prod, 2018).
The source made the active and inactive calls. The rule behind the calls is not given here.

How the values were obtained:
MDA-MB-231 [1] = experiment: Cytotoxicity against human MDA-MB-231 cells assessed as decrease in cell viability after 24 hrs by cellTiter-Glo reagent based assay; type: functional; settings: MDA-MB-231, 24 h
Method in brief: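 MDA-MB-231 cells (RPMI, 15% FCS, 37 °C, 5% CO2) seeded at 5600 cells/well in 384-well plates, cultured overnight, then treated 24 h. Viability by CellTiter-Glo luminescence. Positive control 5 μM staurosporine; 1% DMSO set as 100% viability.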

[2] = Inhibition of NF-kappaB in human MDA-MB-231 cells assessed as reduction in TNFalpha-induced NF-kappaB activation incubated with compound for 20 mins followed by TNFalpha stimulation measured after 2 hrs by luminescence assay
MDA-MB-231 [3] = experiment: Inhibition of cell migration in human MDA-MB-231 cells at 10 uM after 24 hrs by wound-scratch assay; type: functional; settings: MDA-MB-231, 24 h
Method in brief: (§1)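 MDA-MB-231 cells seeded at 50 000 cells/well; scratch made after 24 h with automated wound maker. Compounds added, wound imaged every 2 h over 24 h by live-cell imager; migration into wound quantified.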

MDA-MB-231 [4] = experiment: Anti-invasive activity in human MDA-MB-231 cells assessed as inhibition of cell invasion into surrounding extracellular matrix at 10 uM after 24 hrs; type: functional; settings: MDA-MB-231, 24 h
Method in brief: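 Spheroids formed from 3000 MDA-MB-231 cells/well with 0.25% matrigel in ultralow-attachment plates (centrifuged 10 min, 1000 rpm, 4 °C), 72 h formation. Embedded in matrigel:collagen R (1:1), polymerized 1 h at 37 °C. Invasion into matrix imaged daily over 3 days, quantified by image analysis.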

MDA-MB-231 [5] = experiment: Inhibition of cell migration in human MDA-MB-231 cells at 5 uM after 24 hrs by wound-scratch assay; type: functional; method in brief: as §1
MDA-MB-231 [6] = experiment: Cytotoxicity against human MDA-MB-231 cells assessed as decrease in cell viability at 5 uM after 24 hrs by cellTiter-Glo reagent based assay; type: functional
Method in brief: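 MDA-MB-231 cells (RPMI, 15% FCS, 37 °C, 5% CO2) were seeded at 5600 cells/well, cultured overnight, then treated at 5 μM for 24 h. Viability was read by CellTiter-Glo luminescence and normalised to 1% DMSO as 100% viability.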

Row | IC50 [2] [µM] | Compound | IC50 (MDA-MB-231 [1]) [µM] | inhibition at 10 µM (MDA-MB-231 [3]) [%] | inhibition at 10 µM (MDA-MB-231 [4]) [%] | inhibition at 5 µM (MDA-MB-231 [5]; MDA-MB-231, 24 h) [%] | inhibition (MDA-MB-231 [5]) | Activity (MDA-MB-231 [6]) [%]
1 | 29.4 | CCCCC[C@H](O)CC(=O)C[C@H]1C2=COC(C)=CC2=C(C=O)C(=O)[C@]1(C)O | 79.3 | 83 |  |  |  | 
2 | 4.4 | CCCCC/C=C/C(=O)[C@H]1C(=O)O[C@@]2(C)C(=O)C(C=O)=C3C=C(C)OC=C3[C@H]12 | 21.5 | 98 | 52 | 60 |  | 
3 | 11.3 | CCCCC[C@@H](CC(=O)C[C@H]1C2=COC(C)=CC2=C(C=O)C(=O)[C@]1(C)O)OC | 21.6 |  |  |  | inactive | 
4 | 37.8 | CCCCC/C=C/C(=O)C[C@H]1C2=COC(C)=CC2=C(C=O)C(=O)[C@]1(C)O | 18.6 | 78 |  |  |  | 
5 | > 100 | CCCCCCCC(=O)[C@H]1C(=O)O[C@@]2(C)C(=O)C(C=O)=C3C=C(C)OC=C3[C@H]12 | 19.6 |  |  |  |  | 
6 | 70.7 | CCCCC[C@@H](O)CC(=O)C[C@H]1C2=COC(C)=CC2=C(C=O)C(=O)[C@]1(C)O | > 100 |  |  |  | inactive | 
7 | > 100 | CCCCCC(CC(=O)[C@H]1C(=O)O[C@@]2(C)C(=O)C(C=O)=C3C=C(C)OC=C3[C@H]12)OC (some centres not stated) | 21 |  |  |  |  | 
8 |  | CN[C@@H]1C[C@H]2O[C@@](C)([C@@H]1OC)n1c3ccccc3c3c4c(c5c6ccccc6n2c5c31)C(=O)NC4 [STAUROSPORINE] |  |  |  |  |  | 10.9
